# Screening results from PubChem BioAssay.
# Rows were chosen to be rich in hits. Some 3.7% of all compounds tested hit in one or more screens of this group.
# eIF4E 4G PPI: blocks eIF4E binding to eIF4G. TR-FRET eIF4E-eIF4GI(517-606) binding, 2 h. 220,000 tested, 0.37% active. P63073+Q04637. inhibition, % at 21.7 µM. AID 782;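 further: 0% = full FRET control wells and 100% = background wells lacking eIF4GI fragment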
# NCF1 inh: p47phox (human) inhibition. AID 1274. p47phox/p22phox peptide binding, fluorescence polarization, 2 h. P14598. inhibition, % at 24.7 µM. 220,000 tested, 0.53% active;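 further: 0% = p47phox with labelled peptide and 100% = labelled peptide alone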
# RBBP9 inh: blocks human serine hydrolase RBBP9; inhibition, % at 7.94 µM; 220,000 tested, 0.2% active; recombinant RBBP9, FP-Rh probe fluorescence polarization; AID 1515; O75884;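 active means inhibition above the campaign mean of all tested compounds plus 3 SD, cut at about 14% in these data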;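 further: plate controls were DMSO wells with RBBP9 for no effect and wells lacking RBBP9 protein for full effect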
#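 Assay system: recombinant human RBBP9; Reagent: Serine-hydrolase probe FP-Rh, 375 nM pre-mixing; Doses: 7.94 µM single dose, 0.794% DMSO; Incubation: 30 min then 45 min, 25 °C; Detection: fluorescence polarization (mP), excitation 525 nm, emission 598 nm; Evaluation: percent inhibition from mP, scaled between DMSO and no-protein wells.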
# 14-3-3 Bad PPI: disrupts binding of bovine 14-3-3 zeta to phospho-Bad peptide. TR-FRET 14-3-3zeta/Dy647-pBad peptide displacement, 1 h. inhibition, % at 21.7 µM. 220,000 tested, 0.71% active. AID 781. P63103;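 active means inhibition above about 70%, limit read from the data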;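 further: 0% = full 14-3-3 plus peptide FRET controls and 100% = background without 14-3-3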
# Target sequence (P63103 whole entry, looked up): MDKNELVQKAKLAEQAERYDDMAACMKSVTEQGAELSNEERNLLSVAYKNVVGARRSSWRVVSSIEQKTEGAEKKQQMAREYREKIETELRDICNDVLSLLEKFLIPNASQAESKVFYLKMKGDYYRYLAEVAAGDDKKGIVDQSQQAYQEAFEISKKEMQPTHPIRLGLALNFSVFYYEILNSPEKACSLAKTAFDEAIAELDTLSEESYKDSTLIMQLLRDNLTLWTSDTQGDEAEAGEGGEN
# WT yeast gro inh: growth inhibition of WT yeast, mitochondrial fusion screen; mitochondrial fusion phenotypic screen, WT strain; inhibition, % at 10 µM; 190,000 tested, 2.1% active; AID 1362; in the data active means inhibition above about 58%; tested in S. cerevisiae
# EBV gp42 inh: blocks Epstein-Barr virus glycoprotein 42 binding; AID 1085; Q1HVG2; 220,000 tested, 0.42% active; inhibition, % (tested at 21.74 µM); Fluorescence polarization binding assay, mP read-out; in the data active means inhibition above about 50%
# Target sequence (Q1HVG2 whole entry, looked up): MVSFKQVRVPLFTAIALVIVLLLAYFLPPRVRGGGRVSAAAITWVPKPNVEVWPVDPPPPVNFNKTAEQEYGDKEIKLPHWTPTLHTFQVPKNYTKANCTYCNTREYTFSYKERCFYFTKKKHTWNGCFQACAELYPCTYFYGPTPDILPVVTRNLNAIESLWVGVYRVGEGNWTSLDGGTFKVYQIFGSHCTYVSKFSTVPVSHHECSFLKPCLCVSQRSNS
# Starred values were filed as active, the others as inactive; · = not tested or not shown; [ ] = dose if it differs, or a comment.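 How the source made its calls, unless noted: active means inhibition above about 30% (limit read from the data); inactive means the rest.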
SMILES,eIF4E 4G PPI,NCF1 inh,RBBP9 inh,14-3-3 Bad PPI,WT yeast gro inh,EBV gp42 inh
O=C(N/N=C/c1ccccc1O)c1cc(=O)[nH]c2ccccc12,40*[fluorescence artefact?],0,-9,-30,5,-19
Nc1cc(Cl)ccc1N1C(=O)CCC1=O,6,31*,3,-2,·,-15
Cc1ccc(-c2csc3ncnc(SCc4ccc(C(=O)O)cc4)c23)cc1,13,-17,-6,-21,59*,3
O=c1oc2ccccc2cc1-c1nc2c(s1)CCc1ccccc1-2,2,-30,-7,-32,0,-5
CCn1c(CNC(=O)c2ccco2)nnc1SCC(=O)Nc1cc(C(F)(F)F)ccc1Cl,5,-8,-8,-1,70*,-26
Cc1ccc(S(=O)(=O)N2CCCCC2)cc1NC(=O)CNCc1ccco1,-5,6,-4,32,·,-4
C=CCN=C(NC#N)SC,7,-1,-3,-4,·,-7
CCN(CC)C1=CC2=CC(=C(C#N)C#N)CCC2CC1 (stereo not drawn),-4,62*,-1,-7,22,-62
O=C(Oc1ccc(=O)n(-c2ccccc2)n1)c1ccc(Cl)cc1,7,-15,0,48,-43,-35
COc1ccc(CNCCC(c2ccc(F)cc2)c2ccc(OC)cc2)cc1 (stereo not drawn),14,-13,-4,-2,75,-26
CSc1cccc(NC(=O)CCC(=O)O)c1,16,71*,-2,-13,-20,-20
CC(C)COc1ccc(CSCCNC(=S)Nc2ccccc2)cc1,-2,-3,-13,-10,76*,3
OC(CNCc1ccc(F)cc1)(c1ccc(F)cc1)c1ccc(F)cc1,-2,0,2,-11,-6,-13
COCCN1CCN(c2cc(-c3ccccc3)nc3cc(-c4cccc(F)c4)nn23)CC1,3,-19,-9,-1,77*,-6
CCCN(CC(=O)Nc1cccc(Br)c1)CC(=O)Nc1ccc(F)c(F)c1F,-4,-11,-10,-1,69*,2
CN=c1scc(-c2cccs2)n1/N=C/c1ccccc1O,-4,-6,4,13,62*,3
O=C(CSc1nc(C2CCCCC2)n(-c2ccccc2)n1)NCC(F)(F)F,-1,41*,-5,21,17,6
Cc1cc(N2CCOCC2)nc2cc(O)ccc12,-5,-6,-9,80*,2,-9
CC(C)(CN1CCN(Cc2ccccc2)CC1)NS(=O)(=O)c1ccc(Cl)cc1,0,4,0,-7,·,-2
CC(C)CCNC(=O)CN(C(=O)CCC(=O)Nc1ccccn1)c1ccc(F)c(Cl)c1,3,0,-12,0,-6,-1
CC(C)CC(=O)N1CCN(CC2CC=CCC2)CC1 (stereo not drawn),4,1,2,77*,-9,-6
Cn1cc(/C=C/C(=O)c2ccccc2)c2ccccc21,3,-11,1,91*,·,-32
c1ccc(-c2nc(N3CCCCCC3)nc(-n3ccnc3)n2)cc1,6,-30,-11,3,17,-25
Cc1nn(C(C)(C)C)c(OC(=O)c2ccc3c(c2)OCO3)c1Sc1ccccc1,3,-12,-4,-15,75*,-12
Cc1cc(N2CCN(c3ccccc3Cl)CC2)n2cc(-c3ccccc3)nc2n1,6,-6,6,12,74*,15
SMILES,eIF4E 4G PPI,NCF1 inh,RBBP9 inh,14-3-3 Bad PPI,WT yeast gro inh,EBV gp42 inh
C=CCc1ccc(OCCOCCOc2cccc3ccc(C)nc23)c(OC)c1,10,-3,5,74*,3,-10
COc1ccc(-c2cc(C(F)F)n3ncc(C(=O)Nc4cc(C)on4)c3n2)cc1,1,-12,1,-14,-26,-14
CCc1nnc(N2C(=O)c3ccccc3C2(O)c2ccccc2)s1 (stereo not drawn),-2,9,-7,0,·,0
COc1ccc(CN(CCN2CCOCC2)C(=O)c2c(F)cccc2F)cc1OC,-3,-10,0,80*,1,-22
Cc1noc(C)c1S(=O)(=O)Nc1ccc(C(=O)NC2CCCCCC2)cc1,4,3,-3,9,-29,-17
Cc1cc(NC(=S)N(Cc2ccc(Br)cc2)Cc2ccc(C(=O)O)cc2)ccc1Cl,2,-5,-7,-3,70*,12
CC1(C)Cc2ccccc2-c2nnc(SCC(=O)N3CCN(c4ccccc4)CC3)n21,-1,-4,-3,6,61*,-1
COc1cc(C(C)=O)ccc1OCC(O)CN(CCO)Cc1ccccc1 (stereo not drawn),-2,-3,5,-13,-25,-1
N#Cc1sc2nc(N3CCCCC3)c3c(c2c1N)CCCC3,-1,2,-3,64,73*,6
COCCN1C(=O)/C(=C/c2ccc(OCc3ccc(C(=O)O)cc3)c(OC)c2)SC1=Nc1ccccc1,8,-49,-8,-2,59*,11
C=CCCCCCCCCc1nc(=S)[nH][nH]1,2,1,-7,-25,75*,-1
CC(=O)Oc1cc2cccc(OC(C)=O)c(=O)c2c(OC(C)=O)c1OC(C)=O,11,1,3,75*,25,-12
Cc1ccc(C(c2nnnn2CS(=O)(=O)c2ccc(C)cc2)N2CCCC2)cc1 (stereo not drawn),4,39*,9,-4,21,-10
CCOC(=O)c1cnn(C(=O)c2ccccc2)c1N,45*[fluorescence artefact?],-3,-6,10,12,-6
CNC(=O)c1nn(-c2ccccc2)ccc1=O,0,-11,14,-2,9,-8
O=C(Nc1cccnc1)c1ccc(S(=O)(=O)c2ccccc2)cc1,-4,2,-2,-6,-6,4
COC(=O)c1ccc(NC(=O)Nc2ccc(F)c(Cl)c2)cc1,6,-22,-38,2,62*,-1
Cc1cc(Br)ccc1SCC(=O)OCC(=O)NC1CCCC1,2,3,-11,-5,4,14
O=C(NCC(O)c1ccc([N+](=O)[O-])cc1)c1cccc(S(=O)(=O)N2CCCC2)c1 (stereo not drawn),2,2,-8,-6,0,-11
CN(C)CCn1c(N)nc2ccccc21,3,2,0,-2,·,-7
